From PubChem BioAssay
Hits are enriched below; roughly 4.5% of the tested compounds scored in any of these assays.
MrgX1 PAM: positive allosteric modulators of MrgX1, primary screen, HEK293 cells, Fluo-4 calcium flux. AID 588675, 2011. B-score at 10 µM. 310,000 compounds, 0.63% hits. Mas-related G-protein coupled receptor member X1 (Homo sapiens), Q96LB2. FDSS; stronger effect = higher value;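 active means plate-corrected calcium response at least 3 library SD above typical, normal starting fluorescence, not activating the receptor alone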;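 further: compound read alongside a low EC10 to EC30 dose of BAM8-22 agonist; peak minus trough fluorescence over baseline measured at the second addition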
Target sequence (Q96LB2 whole entry, looked up): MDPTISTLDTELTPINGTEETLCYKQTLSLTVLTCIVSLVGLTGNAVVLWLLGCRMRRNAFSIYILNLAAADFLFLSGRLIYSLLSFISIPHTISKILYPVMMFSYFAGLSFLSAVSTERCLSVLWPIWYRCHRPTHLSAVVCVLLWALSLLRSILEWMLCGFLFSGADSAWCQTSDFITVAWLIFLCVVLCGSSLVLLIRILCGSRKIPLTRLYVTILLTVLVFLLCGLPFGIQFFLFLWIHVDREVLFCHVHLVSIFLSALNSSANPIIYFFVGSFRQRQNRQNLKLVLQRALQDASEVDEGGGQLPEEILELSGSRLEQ
RGS4 pot: RGS4 potentiators or activators, primary screen, cell-based, HEK293 M3R inducible RGS4, calcium flux; carbachol calcium flux Fluo4; stronger effect = lower value; B-score at 10 µM; 310,000 compounds, 0.92% hits;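 active means B-score of the integrated calcium signal more than 4 SD below the library mean, with starting fluorescence not abnormally high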;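 further: negative B-score means reduced calcium response which marks RGS4 activation or potentiation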
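Detection: kinetic calcium fluorescence imaging with Fluo4-AM dye, 2 µM / Material: HEK293 cells with stable M3R and inducible RGS4 / Schedule: recording 10 s baseline at 1 Hz, 100 s post-agonist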
PHOSPHO1 block: PubChem AID 1565. Phosphoethanolamine/phosphocholine phosphatase (Homo sapiens), Q8TCT1. inhibition, % at 13.3 µM. recombinant PHOSPHO1, absorbance phosphatase assay. 290,000 compounds, 1.1% hits; in the data active means inhibition above about 60%
Target sequence (Q8TCT1 whole entry, looked up): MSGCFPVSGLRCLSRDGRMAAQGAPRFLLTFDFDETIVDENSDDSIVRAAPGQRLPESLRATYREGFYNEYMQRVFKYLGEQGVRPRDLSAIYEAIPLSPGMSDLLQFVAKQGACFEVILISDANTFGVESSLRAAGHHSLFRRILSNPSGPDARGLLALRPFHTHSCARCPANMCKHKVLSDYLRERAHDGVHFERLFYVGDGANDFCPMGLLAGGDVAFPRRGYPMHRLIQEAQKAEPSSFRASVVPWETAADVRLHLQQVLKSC
MrgX1 antagonist: antagonists of human MrgX1 receptor, primary screen, HEK293 cells, Fluo-4 calcium flux | Mas-related G-protein coupled receptor member X1 (Homo sapiens), Q96LB2 | BAM8-22 antagonism; stronger effect = lower value | B-score at 10 µM | 310,000 compounds, 1.3% hits;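 active means calcium-response B-score plate-corrected more than 3 library SD below zero, starting fluorescence within 5 deviations, no agonist response on first addition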;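 further: peak minus trough fluorescence over baseline after final BAM8-22 challenge near maximal dose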
MrgX1 ag: agonists of human MrgX1 receptor, primary screen, HEK293 cells, Fluo-4 calcium flux. B-score at 10 µM. Fluo-4 calcium fluorescence, agonist mode; stronger effect = higher value. Mas-related G-protein coupled receptor member X1 (Homo sapiens), Q96LB2. 310,000 compounds, 0.44% hits;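 active means calcium response B-score plate-corrected fluorescence ratio at least 3 library SD, with starting fluorescence B-score inside 5 SD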
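Test system: Stable human MrgX1 HEK293 cell line | Schedule: Overnight plating before 1 h dye loading | Read-out basis: Baseline-normalised fluorescence change ratio, B-scored | Detection: Kinetic calcium dye fluorescence, Fluo-4 NW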
RGS4 inh: RGS4 inhibitors, primary screen, cell-based, HEK293 M3R inducible RGS4, calcium flux. Regulator of G-protein signaling 4 (Homo sapiens), P49798. Fluo-4 calcium flux; stronger effect = higher value; triggered by carbachol at its EC20. B-score at 10 µM. 310,000 compounds, 0.45% hits. AID 463165, 2010;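 active means B-score, a plate-corrected calcium signal, over three deviations above library mean, with baseline fluorescence within five deviations of library mean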;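 further: RGS4 expression induced by doxycycline in cells with stable M3 receptor; B-score is computed from the integrated fluorescence ratio over baseline after carbachol; higher B-score means a larger calcium signal and so more RGS4 inhibition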
Target sequence (P49798 whole entry, looked up): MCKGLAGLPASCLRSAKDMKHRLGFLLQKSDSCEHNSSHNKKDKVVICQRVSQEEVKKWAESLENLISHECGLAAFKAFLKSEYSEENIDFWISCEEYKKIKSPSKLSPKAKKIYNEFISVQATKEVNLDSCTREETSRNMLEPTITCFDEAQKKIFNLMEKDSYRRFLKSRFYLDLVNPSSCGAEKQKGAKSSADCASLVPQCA
MrgX1 ag confirm: MrgX1 receptor agonists, duplicate retest, confirmation, HEK293 cells, Fluo-4 calcium flux. shares compounds with MrgX1 ag. activation, % at 10 µM. AID 602412, 2012. Fluo-4 calcium fluorescence, FDSS. 600 compounds, 78% hits;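 active means calcium signal rise, corrected for plate position, at least 3 library SD high, with starting brightness within 5 such deviations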
HEK293 Ca flux: nonspecific calcium signal in parental HEK293, confirmation, counter-screen for MrgX1 antagonist project, parental HEK293 cells, Fluo-4 calcium flux; shares compounds with MrgX1 antagonist; Fluo-4 calcium fluorescence, FDSS; fluorescence ratio F(max-min)/F0 at 10 µM; 4,000 compounds, 2% hits; AID 624111, 2012;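 active means duplicate-averaged calcium fluorescence ratio at least three times the standard deviation of buffer wells, a nonspecific response in parental cells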
HEK293 Ca counter: calcium response in parental HEK293 cells, primary screen, counter-screen for MrgX1 allosteric activator project, cell-based, Fluo-4 calcium flux, duplicate | shares compounds with MrgX1 antagonist | Fluo-4 fluorescence ratio; stronger effect = higher value | fluorescence ratio F(max-min)/F0 at 10 µM | 4,000 compounds, 0.4% hits;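 active means calcium fluorescence ratio, averaged over duplicates, at least 3 SD of the buffer-well ratio, meaning a nonspecific response in receptor-free cells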;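 further: untransfected parental HEK293 lacking MrgX1 used as counterscreen for MrgX1 allosteric activators; fluorescence change taken during the second addition on a kinetic imager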
HEK293 Ca cntr2: calcium response in parental HEK293 cells, primary screen, counter-screen for MrgX1 agonist project, cell-based, Fluo-4 calcium flux, duplicate, agonist mode. shares compounds with MrgX1 antagonist. Fluo-4 calcium fluorescence (FDSS); stronger effect = higher value. fluorescence ratio F(max-min)/F0 at 10 µM. 4,000 compounds, 8.7% hits;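 active means calcium fluorescence ratio at least three times the spread of buffer wells, meaning a non-specific response in parental cells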
Each line names hits and unclear results; the compound was inactive in the other large screens (follow-up assays come after a bar, where shown).

Cc1[nH]c(-c2ccc(F)cc2)cc1C(=O)N1CCN(c2ccccc2F)CC1	none
CCc1ccc(-c2csc3ncn(Cc4ccc(C(=O)O)cc4)c(=O)c23)cc1	MrgX1 ag 31 | MrgX1 ag confirm 149% | HEK293 Ca flux inactive | HEK293 Ca counter inactive | HEK293 Ca cntr2 inactive
CCOC(=O)CNc1nc(-c2ccncc2)nc2ccccc12	MrgX1 ag 56 (no result: RGS4 pot, RGS4 inh) | MrgX1 ag confirm 236% | HEK293 Ca flux inactive | HEK293 Ca counter inactive | HEK293 Ca cntr2 47
CC(C)N1CCc2c(sc(NC(=O)c3ccc(C(=O)c4ccccc4)cc3)c2C(N)=O)C1	MrgX1 ag 36 | MrgX1 ag confirm inactive | HEK293 Ca flux inactive | HEK293 Ca counter inactive | HEK293 Ca cntr2 inactive
COc1ccc(Br)cc1CSC(=N)N	MrgX1 ag 34 | MrgX1 ag confirm 148% | HEK293 Ca flux inactive | HEK293 Ca counter inactive | HEK293 Ca cntr2 inactive
O=S(=O)(Nc1c(O)ccc2ccccc12)c1ccc(F)cc1	MrgX1 ag 40 (no result: PHOSPHO1 block) | MrgX1 ag confirm 81% | HEK293 Ca flux inactive | HEK293 Ca counter inactive | HEK293 Ca cntr2 inactive
COc1ccc(C2C(C#N)=C(N)Oc3cccc(O)c32)cc1 (stereo not drawn)	MrgX1 ag 28.4 | MrgX1 ag confirm inactive | HEK293 Ca flux inactive | HEK293 Ca counter inactive | HEK293 Ca cntr2 inactive
Cc1cc(N2CCN(c3ccccc3)CC2)nc(N)n1	MrgX1 ag 43 | MrgX1 ag confirm 252% | HEK293 Ca flux inactive | HEK293 Ca counter inactive | HEK293 Ca cntr2 inactive
COc1cc(C#N)ccc1OCC(=O)N1CCc2ccccc2C1	MrgX1 ag 50 | MrgX1 ag confirm inactive | HEK293 Ca flux inactive | HEK293 Ca counter inactive | HEK293 Ca cntr2 inactive
COc1ccc(N2CCN(C(=O)COC(=O)/C=C/c3ccc(C(F)(F)F)cc3)CC2)cc1	none (no result: PHOSPHO1 block)
Cc1ccccc1C(=O)NNC(=S)NC(=O)c1ccc(Cl)cc1Cl	RGS4 pot -10, PHOSPHO1 block 100, MrgX1 ag 172 | MrgX1 ag confirm 776% | HEK293 Ca flux inactive | HEK293 Ca counter inactive | HEK293 Ca cntr2 154
O=C1OCC2=C1C(c1ccc(F)cc1)CC(=O)N2c1ccc(F)cc1 (stereo not drawn)	none
O=C1C2CC=CCC2C(=O)N1c1ccc(NCCc2cccc(F)c2)c([N+](=O)[O-])c1 (stereo not drawn)	none
O=C(Nc1ccccc1O)c1ccc2c(c1)C(=O)N(N1C(=O)c3ccccc3C1=O)C2=O	none
COc1ccc(-c2csc(NC(=O)CCN3C(=O)C4CC=CCC4C3=O)n2)cc1OC (stereo not drawn)	RGS4 pot -7.3, MrgX1 ag 45 (no result: PHOSPHO1 block) | MrgX1 ag confirm inactive | HEK293 Ca flux inactive | HEK293 Ca counter inactive | HEK293 Ca cntr2 inactive
Cc1onc(-c2ccccc2)c1C(=O)NNC(=S)NC(=O)c1ccc(Cl)cc1Cl	MrgX1 ag 180 | MrgX1 ag confirm 714% | HEK293 Ca flux inactive | HEK293 Ca counter inactive | HEK293 Ca cntr2 115
Cc1cccc2c1N(CCCOc1ccccc1)C(=O)C2=O	MrgX1 ag 35 | MrgX1 ag confirm 251% | HEK293 Ca flux inactive | HEK293 Ca counter inactive | HEK293 Ca cntr2 50
CCS(=O)(=O)c1nnnn1-c1ccccc1S(C)(=O)=O	MrgX1 ag 27 | MrgX1 ag confirm 105% | HEK293 Ca flux inactive | HEK293 Ca counter inactive | HEK293 Ca cntr2 inactive
O=C(CC(Nc1ccc(F)cc1)C(=O)O)c1ccccc1 (stereo not drawn)	none
O=C(NCCc1ccc(F)cc1)c1ccc2c(=O)n3c(nc2c1)CCC3	MrgX1 ag 31.5 (no result: PHOSPHO1 block) | MrgX1 ag confirm 217.4% | HEK293 Ca flux inactive | HEK293 Ca counter inactive | HEK293 Ca cntr2 51.6
CNS(=O)(=O)c1cccc(C(=O)OCC(=O)c2cc(C)n(-c3ccc4c(c3)OCO4)c2C)c1	none
O=C(/C=C/c1ccccc1)NC(=S)NNC(=O)Cc1cccs1	MrgX1 ag 71 | MrgX1 ag confirm 262% | HEK293 Ca flux inactive | HEK293 Ca counter inactive | HEK293 Ca cntr2 73
Cc1nnc(C)n1/N=C/c1ccc(-c2ccccc2Cl)o1	none
O=C(CN(Cc1ccc(F)cc1)C(=O)CCC(=O)Nc1ccccn1)NCCc1ccccc1	none
CCNc1c(C(=O)O)ccc2c1C(=O)c1ccccc1C2=O	none
O=C(CCc1nnc(CCCCc2ccccc2)o1)NCCn1cccn1	none
CCOC(=O)c1ccc2c(c1)NCc1cccc(OC)c1O2	MrgX1 ag 28.5 | MrgX1 ag confirm inactive | HEK293 Ca flux inactive | HEK293 Ca counter inactive | HEK293 Ca cntr2 inactive
COc1ccc(-c2cc3c(=O)n(CC(=O)NCCN4CCCC4)nc(C)n3n2)cc1	none
COC(=O)c1ccc(CC(=O)c2nc3ccccc3s2)cc1	none
Cc1cccc(C(=O)OCN2C(=O)c3ccccc3C2=O)c1[N+](=O)[O-]	none
O=c1cc(CN2CCN(Cc3ccc(F)cc3)C(CCO)C2)[nH]c2ccccc12 (stereo not drawn)	none
N=C(N)SCc1nc2ccccc2c(=O)n1-c1ccccc1Cl	MrgX1 ag 27.2 | MrgX1 ag confirm 202.6% | HEK293 Ca flux inactive | HEK293 Ca counter inactive | HEK293 Ca cntr2 inactive
COc1ccccc1CC(=O)N1CCN(c2cccc(Cl)c2)CC1	none
Cc1oc2cc3oc(=O)c(CCC(=O)N4C[C@H]5C[C@@H](C4)c4cccc(=O)n4C5)c(C)c3cc2c1C	none
O=C(NCc1ccccc1)C(c1ccco1)N(C(=O)c1csnn1)C1CC1 (stereo not drawn)	none
CC(=O)c1ccc(OC(C)C)c(CSC(=N)N)c1	MrgX1 ag 38 | MrgX1 ag confirm 199% | HEK293 Ca flux inactive | HEK293 Ca counter inactive | HEK293 Ca cntr2 inactive
O=C(CC(=O)Nc1ccccc1[N+](=O)[O-])Nc1ccccc1[N+](=O)[O-]	none
CN1CCN(C(=O)CSc2nc(-c3ccncc3)ccc2C#N)CC1	MrgX1 ag 34.5 | MrgX1 ag confirm 158.3% | HEK293 Ca flux inactive | HEK293 Ca counter inactive | HEK293 Ca cntr2 inactive
